Most compounds without a hit are left out; they make up all but 3.1% or so of the library.
PAX8 inh HTS: PAX8 transcriptional activity inhibition | RMG-I TPO-luciferase reporter, SteadyGlo, 24 h | inhibition, % at 12.6 µM | actives 1.2% (n = 360,000);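 active means mean replicate inhibition at least 60% with every replicate also reaching 60%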;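 further: luciferase light reporting Pax8 driven TPO promoter activity; plate controls were median of neutral control wells for no effect and mitoxantrone controls for full effect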
HIV Env fusion: HIV envelope-mediated fusion inhibition; HeLa-JRFL Env/CEM21 cell fusion, luciferase; inhibition, % at 12.3 µM; actives 1.1% (n = 360,000); AID 651610;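 active means mean replicate inhibition score of at least 50 and every replicate individually at or above 50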;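 further: 0% = plate neutral controls and 100% = maraviroc near 300 nM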
PGC1a acetyl inh: modulators of PGC1a acetylation; U2OS PGC1a acetylation, AlphaScreen anti-acetyl-lysine; with virally co-expressed GCN5 acetyltransferase; inhibition, % at 15.6 µM; actives 0.17% (n = 350,000); AID 651687;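 active means every replicate shows inhibition of at least 40%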;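 further: 0% = neutral control wells and 100% = positive control wells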
EWS-Fli block: inhibitors of EWS/Fli oncoprotein transcriptional activity | A673 NR0B1-luciferase reporter, viability-normalised | inhibition, % at 12.6 µM | actives 0.67% (n = 350,000);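 active means mean inhibition of at least 50% after viability correction, with every replicate also passing that limit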;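 further: firefly luciferase signal divided by Alamar Blue viability fluorescence both relative to DMSO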
FGF22 binding: shifts melting point of recombinant human FGF22; recombinant FGF22 thermal shift, SYPRO orange fluorescence; percent of sucrose octasulfate shift, DMSO zero; activity (Tm shift, normalised), % at 9.99 µM; actives 1.5% (n = 340,000); AID 651658;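 active means mean Tm shift, scaled 0 neutral to 100 positive control, at about 1.3% or above, every replicate too, limit read from the data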
Target sequence (Q9HCT0 whole entry, looked up): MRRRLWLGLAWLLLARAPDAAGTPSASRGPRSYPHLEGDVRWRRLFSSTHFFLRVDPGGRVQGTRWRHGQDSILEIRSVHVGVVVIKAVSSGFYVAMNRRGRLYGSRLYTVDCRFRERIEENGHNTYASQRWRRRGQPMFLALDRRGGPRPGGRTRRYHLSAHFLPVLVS
FN deposit inh: fibronectin deposition inhibition. AH1F fibroblasts, Alexa488-fibronectin deposition fluorescence, overnight. actives 0.086% (n = 350,000). AID 743247. inhibition, % at 12.6 µM;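 active means mean inhibition across replicates of 30% or more, regardless of how many single replicates reach that level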;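 further: positive control wells lacked labelled fibronectin entirely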
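Assay system: AH1F fibroblasts / Quantity: 10000 cells per well / Medium: DMEM plus 2% serum, read in PBS / Reagent: labelled fibronectin 24 nM / Dosing: single dose, pinned / Times: 1 h cell attachment, overnight exposure to compound and label / Signal: fluorescence, ex 485 nm, em 525 nm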
Starred values were filed as active, the others as inactive; ? = inconclusive; . = not tested or not shown; ! = not active in a repeat; [ ] = dose if it differs, or a comment.

SMILES	PAX8 inh HTS	HIV Env fusion	PGC1a acetyl inh	EWS-Fli block	FGF22 binding	FN deposit inh
Nc1c(C(=O)NCc2ccco2)nnn1Cc1ccccc1	-8	-84	0	.	.	30*
C[C@@H]1CCCCO[C@@H](CN(C)Cc2ccc(C(F)(F)F)cc2)[C@H](C)CN([C@H](C)CO)C(=O)c2cc(NC(=O)c3ccccc3)ccc2O1	91*	79*[16.7 µM]	-26	22	0	.
Cc1ccc(S(=O)(=O)Nc2ccc3c(c2)C(=O)N([C@@H](C)CO)C[C@H](C)[C@@H](CN(C)Cc2ccc(C(=O)Nc4ccccc4N)cc2)OCCCC[C@@H](C)O3)cc1	18	.	-27	.	.	13
CC=Cc1ccc2n(c1=O)C[C@@H]1[C@@H](CO)[C@H](C(=O)NCCC)N(CC3CCOCC3)[C@H]21 (mixture of isomers)	.	.	.	-1	0	.
Cc1ccc(S(=O)(=O)N(C)C[C@@H]2OCCCC[C@H](C)Oc3ccc(N(C)C)cc3C(=O)N([C@@H](C)CO)C[C@@H]2C)cc1	73*	-7[16.7 µM]	-4	-4	-1	-6
COc1ccc(CN(C)C[C@@H]2OCCCC[C@H](C)Oc3ccc(NC(=O)Nc4ccc(C(F)(F)F)cc4)cc3C(=O)N([C@@H](C)CO)C[C@H]2C)cc1	87*	41[16.7 µM]	-32	72*	-1	.
N#Cc1cccc(-c2ccc(C3[C@@H]4CN(Cc5ccccc5F)C[C@H]3N4)cc2)c1 (some centres undefined)	-14	.	48*!	-1	.	4
C=CCn1c(SCC(=O)c2[nH]c(C)c(C(=O)OC)c2C)nc2scc(-c3ccc(OC)c(OC)c3)c2c1=O	7	2	.	60*	0	4
COc1cc(/C=N/NC(=O)c2ccc(CN3C(=O)c4cccc5cccc3c45)cc2)cc(OC)c1O	98*	4	-5	5	0	7
C[C@@H]1CN([C@@H](C)CO)C(=O)c2cc(NS(=O)(=O)c3ccc(F)cc3)ccc2O[C@@H](C)CCCCO[C@@H]1CN(C)Cc1ccc(C(F)(F)F)cc1	88*	-55[16.7 µM]	0	0	0	-3
CCCNC(=O)N1CC2(CN(Cc3ccc(F)cc3)C2)c2c([nH]c3cc(OC)ccc23)[C@@H]1CO	20	.	-14	3	0	.
COc1ccc2c3c(n(C)c2c1)[C@@H](CO)N(C(=O)c1ccccn1)CC31CN(C(=O)c2ccccn2)C1	.	5[16.7 µM]	.	-14	0	.
Cn1c(N)c(C(=O)COC(=O)c2ccc(Cl)nc2)c(=O)n(C)c1=O	32	-12	.	9	43*	-5
CCc1cc2c(nc1CC)CCCN2S(=O)(=O)c1ccc(OC)cc1	21	27	.	72*	0	-6
Cc1ccc(C(=O)CSc2nc(C)cc(SCc3nnc(-c4ccccc4)o3)n2)cc1	-12	62*	-11	.	.	5
Cc1ccc(/C=C/c2nc3ccccc3c(=O)[nH]2)cc1	-1	-160	9	70*	0	-2
O=C(O)c1cc(-n2nnnc2SCc2ccccc2F)ccc1Cl	8	2	-7	1	43*	-5
COc1ccccc1N(CC(=O)N(CC(C)C)CC(C)C)S(=O)(=O)c1cccs1	2	15	-25	2	43*	32*
C[C@H](CO)N1C[C@H](C)[C@@H](CN(C)CC2CCCCC2)Oc2ccc(NC(=O)CCCN(C)C)cc2CC1=O	3	-16[16.7 µM]	-12	-1	0	.
COc1ccc(S(=O)(=O)N2CCCCN3[C@H](CO)[C@H](c4ccc(C5=CCCCC5)cc4)[C@H]3C2)cc1	65*	.	-19	0	-1	.
Cc1csc(NC(=O)c2cc(-c3ccncc3)nc3ccccc23)n1	0	-5	10	-3	44*	-6
O=C1c2ccc(-c3ccc4c(c3)C(=O)N(CCCO)C4=O)cc2C(=O)N1CCCO	21	-3	70*	10	0	8
COC(=O)C[C@@H]1CC[C@H]2[C@H](COc3ccc(NC(=O)Nc4cccc(Cl)c4)cc3C(=O)N2C)O1	14	-4[16.7 µM]	3	?	1	-25
C[C@@H]1CCCCO[C@H](CN(C)Cc2ccncc2)[C@H](C)CN([C@@H](C)CO)C(=O)c2cc(NS(C)(=O)=O)ccc2O1	-5	-7[16.7 µM]	7	2	0	.
C[C@H](NC(=O)C[C@H]1C=C[C@H](NC(=O)CN2CCOCC2)[C@@H](CO)O1)c1ccccc1	-3	23[16.7 µM]	.	0	0	3
SMILES	PAX8 inh HTS	HIV Env fusion	PGC1a acetyl inh	EWS-Fli block	FGF22 binding	FN deposit inh
O=C(C[C@H]1CC[C@@H]2[C@H](COC[C@H](O)CN2CC2CCCCC2)O1)NCc1ccc(Cl)cc1	4	.	-8	1	0	-16
O=C(COC(=O)c1ccc([N+](=O)[O-])o1)NC1CCCC1	-16	-7	12	-6	0	.
O=c1cc(-c2ccc(O)c(O)c2)oc2c1ccc1ccccc12	-25	0	2	12	0	-9
CC1CCN(c2ccc(-c3cccc(NC(=O)C(F)(F)F)c3)nn2)CC1	94*	80*	.	.	0	6
C[C@H]1CCCCO[C@H](CN(C)C)[C@@H](C)CN([C@@H](C)CO)C(=O)c2cc(NS(=O)(=O)c3ccccc3)ccc2O1	-11	-6[16.7 µM]	0	3	0	-1
C=CC[C@H](CC(=O)N(CCO)Cc1ccccc1)C(=O)N[C@H](COC(=O)[C@@H](CC=C)Cc1ccc(F)cc1)C(C)(C)C	-1	12	8	10	0	-3
CCCCOc1ccc(C(=O)N/C(=C\c2cccc([N+](=O)[O-])c2)C(=O)OCCC)cc1	.	.	11	.	.	.
N#C[C@H]1[C@@H](c2ccc(C#CC3CCCCC3)cc2)[C@@H](CO)N1S(=O)(=O)c1ccccc1	79*	3[16.7 µM]	3	30	0	-2
O=C(Cc1ccc(Cl)cc1)NCC(=O)N1CCC2(CC1)NCCc1[nH]cnc12	3	32	-8	-11	43*	-4
C[C@H](CO)N1C[C@H](C)[C@H](CN(C)CC2CCCCC2)Oc2ccc(NS(=O)(=O)c3ccccc3)cc2CC1=O	-7	-1[16.7 µM]	.	1	0	.
CCC(=O)Nc1ccc2c(c1)C(=O)N(C)C[C@H](OC)[C@H](C)CN(C(=O)COC)[C@H](C)CO2	-11	.	5	-5	0	2
O=C(NCc1nnc2c3ccccc3c(-c3ccccc3)nn12)c1ccccc1Cl	-11	-5	-6	-2	44*	-13
CC(C)Cc1nn2c(N)c(/C=C3\C=Nc4ccccc43)c(=O)nc2s1	-15	3	5	-11	1.5*	0
C[C@H]1CN([C@@H](C)CO)C(=O)Cc2cc(NC(=O)Nc3ccc4c(c3)OCO4)ccc2O[C@H]1CN(C)S(=O)(=O)c1ccc(F)cc1	.	-11[16.7 µM]	0	53*	0	0
Cc1noc(C)c1NC(=O)Nc1ccc2c(c1)CC(=O)N([C@@H](C)CO)C[C@H](C)[C@H](CN(C)Cc1ccc(C(F)(F)F)cc1)O2	72*	-2[16.7 µM]	1	5	.	-18
COc1cccc(C#Cc2ccc([C@@H]3[C@@H](CO)N(C(=O)c4ccccn4)[C@H]3C#N)cc2)c1	-2	.	-29	17	0	8
CN1C/C(=C/c2ccccc2[N+](=O)[O-])C(=O)/C(=C\c2ccccc2[N+](=O)[O-])C1	.	-199	-28	72*	0	2
COCCC(=O)N1CCCC(C(=O)c2ccc3c4c(cccc24)CC3)C1 (centres undefined)	24	12	.	-8	0	-10
C[C@H]1CN([C@@H](C)CO)C(=O)Cc2cc(NS(=O)(=O)c3ccc(F)cc3)ccc2O[C@@H]1CN(C)Cc1ccc(C(F)(F)F)cc1	-14	19[16.7 µM]	-5	2	-1	.
C[C@@H]1CCCCO[C@H](CN(C)C(=O)Cc2ccccc2)[C@H](C)CN([C@H](C)CO)C(=O)c2cc(NS(=O)(=O)c3ccc(Cl)cc3)ccc2O1	44	-5[16.7 µM]	-5	10	0	3
C[C@H](CO)N1C[C@H](C)[C@H](CN(C)S(=O)(=O)c2ccccc2)OCCCC[C@H](C)Oc2ccc(NS(=O)(=O)c3ccc(F)cc3)cc2C1=O	63*	39[16.7 µM]	-9	2	-1	-3
